Measured values published in ChEMBL document CHEMBL1154983, “Arylpiperazine-containing pyrrole 3-carboxamide derivatives targeting serotonin 5-HT(2A), 5-HT(2C), and the serotonin transporter as a potential antidepressant” (Bioorg Med Chem Lett, 2010).
pIC50: −log10 of the molar value. Active and inactive are the calls of the source. The rule behind the calls is not given here.

Legend:
[1] = molecular target: 5-hydroxytryptamine receptor 2A (Homo sapiens, UniProt P28223); experiment: Displacement of [3H]ketanserin from human recombinant 5-HT2A receptor expressed in CHO-K1 cells after 60 mins; assay type: cell-based
5-hydroxytryptamine receptor 2A, sequence (P28223 whole entry): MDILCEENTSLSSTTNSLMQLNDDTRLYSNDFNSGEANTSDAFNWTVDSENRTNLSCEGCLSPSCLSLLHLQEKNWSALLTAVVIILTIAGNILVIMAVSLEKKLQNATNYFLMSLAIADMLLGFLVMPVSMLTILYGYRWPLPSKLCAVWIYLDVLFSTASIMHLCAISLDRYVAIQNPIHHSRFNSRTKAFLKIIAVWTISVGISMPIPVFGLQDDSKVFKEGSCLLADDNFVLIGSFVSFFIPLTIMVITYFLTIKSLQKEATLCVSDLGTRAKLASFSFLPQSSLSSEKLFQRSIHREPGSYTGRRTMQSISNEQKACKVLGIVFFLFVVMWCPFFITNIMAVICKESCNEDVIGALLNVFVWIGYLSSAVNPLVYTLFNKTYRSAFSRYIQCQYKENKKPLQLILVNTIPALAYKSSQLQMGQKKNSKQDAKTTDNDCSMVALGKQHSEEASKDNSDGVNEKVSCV
In short: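 Membranes were from CHO-K1 cells stably expressing 5-HT2A. Radioligand was at 1 nM, with mianserin defining nonspecific binding. Incubation ran 60 min at 27 °C in 50 mM Tris–HCl pH 7.4 with 4 mM CaCl2 and 0.1% ascorbic acid. Harvesting was by filtration through glass-fibre filters presoaked in 0.5% PEI.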

[2] = molecular target: Sodium-dependent serotonin transporter (Homo sapiens, UniProt P31645); experiment: Displacement of [3H]imipramine from human SERT expressed in HEK293 cells after 30 mins by rapid filtration assay; assay type: cell-based
Sodium-dependent serotonin transporter, sequence (P31645 whole entry): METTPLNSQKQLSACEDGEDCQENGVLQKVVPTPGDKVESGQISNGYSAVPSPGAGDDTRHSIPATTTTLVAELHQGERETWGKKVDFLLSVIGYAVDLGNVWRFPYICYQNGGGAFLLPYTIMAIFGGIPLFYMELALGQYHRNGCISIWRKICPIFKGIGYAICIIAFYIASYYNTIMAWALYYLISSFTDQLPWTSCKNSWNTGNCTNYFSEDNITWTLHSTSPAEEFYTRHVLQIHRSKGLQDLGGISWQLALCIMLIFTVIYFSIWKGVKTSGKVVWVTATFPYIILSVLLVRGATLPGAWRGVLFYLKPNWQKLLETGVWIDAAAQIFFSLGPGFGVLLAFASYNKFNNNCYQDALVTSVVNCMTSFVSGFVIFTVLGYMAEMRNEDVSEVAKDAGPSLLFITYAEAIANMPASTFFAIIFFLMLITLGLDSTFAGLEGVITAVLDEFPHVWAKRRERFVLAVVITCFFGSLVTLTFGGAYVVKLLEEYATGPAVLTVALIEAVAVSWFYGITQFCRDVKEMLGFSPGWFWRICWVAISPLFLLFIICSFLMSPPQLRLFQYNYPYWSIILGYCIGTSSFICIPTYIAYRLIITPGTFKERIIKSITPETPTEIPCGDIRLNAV
In short: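 Frozen membranes were from HEK293 cells expressing human SERT, with 4 nM [3H]imipramine in 50 mM Tris–HCl pH 7.4, 120 mM NaCl and 5 mM KCl. Unlabelled imipramine defined nonspecific binding. Incubation ran 30 min at 27 °C, terminated by rapid filtration through 0.5% PEI-presoaked glass-fibre filters.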

[3] = molecular target: T1, 5-hydroxytryptamine receptor 2C (Homo sapiens, UniProt P28335); experiment: Displacement of [3H]mesulergine from human recombinant 5-HT2C receptor expressed in CHO-K1 cells after 60 mins by rapid filtration assay; assay type: cell-based
T1 sequence (P28335 whole entry): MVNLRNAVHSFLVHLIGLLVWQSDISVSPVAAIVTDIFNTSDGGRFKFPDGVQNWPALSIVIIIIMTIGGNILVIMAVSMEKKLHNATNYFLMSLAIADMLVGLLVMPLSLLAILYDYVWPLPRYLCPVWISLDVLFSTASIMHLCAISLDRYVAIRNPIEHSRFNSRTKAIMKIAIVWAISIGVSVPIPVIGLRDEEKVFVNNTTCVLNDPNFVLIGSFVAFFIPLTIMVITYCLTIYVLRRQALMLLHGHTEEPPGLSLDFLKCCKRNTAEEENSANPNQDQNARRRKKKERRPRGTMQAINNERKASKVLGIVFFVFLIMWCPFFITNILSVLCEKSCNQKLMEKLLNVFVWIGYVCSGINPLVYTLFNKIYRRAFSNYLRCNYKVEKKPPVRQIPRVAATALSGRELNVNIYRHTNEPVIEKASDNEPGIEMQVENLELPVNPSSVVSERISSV
In short: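 Frozen membranes were from CHO-K1 cells stably expressing human recombinant 5-HT2C, with 1.4 nM [3H]mesulergine. Buffer was 50 mM Tris–HCl pH 7.4, 4 mM CaCl2 and 0.1% ascorbic acid, with methiothepin for nonspecific binding. Incubation ran 60 min at 27 °C, stopped by rapid filtration through 0.5% PEI-presoaked glass-fibre filters.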

[4] = test system: Mus musculus; experiment: Antidepressant activity in mouse assessed as decrease in duration of immobility at 50 mg/kg, po during final 5 mins of the 6 mins session by forced swimming test; assay type: functional, organism-based; parameters: dose 50 mg/kg
In short: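 Mice swim for 10 min in a 25-cm glass cylinder (10 cm diameter) holding 15 cm of water at 23 ± 1 °C. They are retested 24 h later for 6 min. Compound is suspended in 3% Tween 80 and given orally 60 min before the test. Total immobility time (floating upright, only small head-keeping movements) is scored over the last 5 min. Means ± S.E.M.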

[5] = test system: Mus musculus; experiment: Antidepressant activity in mouse assessed as decrease in duration of immobility at 25 mg/kg, po during final 5 mins of the 6 mins session by forced swimming test; assay type: functional; parameters: scale not given: the % may be the effect or the level left
In short: (§1)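 Mice swam 10 min in a 25-cm glass cylinder (10 cm diameter) holding 15 cm of water at 23 1 °C. Twenty-four hours later, drug was given po 60 min before retesting. Immobility (floating upright with only small movements keeping head above water) was totalled over the last 5 min of the 6-min test.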

[6] = molecular target: D(3) dopamine receptor (Homo sapiens, UniProt P35462); experiment: Inhibition of dopamine D3 receptor
D(3) dopamine receptor, sequence (P35462 whole entry): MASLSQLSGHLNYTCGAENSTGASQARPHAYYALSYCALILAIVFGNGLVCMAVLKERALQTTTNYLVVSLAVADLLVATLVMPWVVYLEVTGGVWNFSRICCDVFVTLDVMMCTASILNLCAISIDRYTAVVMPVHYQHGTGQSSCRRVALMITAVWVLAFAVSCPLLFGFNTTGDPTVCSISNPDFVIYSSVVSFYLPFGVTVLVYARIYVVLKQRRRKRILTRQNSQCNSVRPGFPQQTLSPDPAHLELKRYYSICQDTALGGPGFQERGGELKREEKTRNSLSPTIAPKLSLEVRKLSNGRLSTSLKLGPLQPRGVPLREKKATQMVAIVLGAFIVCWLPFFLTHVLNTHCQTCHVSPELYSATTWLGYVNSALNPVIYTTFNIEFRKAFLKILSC

[7] = molecular target: 5-hydroxytryptamine receptor 7 (Homo sapiens, UniProt P34969); experiment: Inhibition of 5HT7 receptor
5-hydroxytryptamine receptor 7, sequence (P34969 whole entry): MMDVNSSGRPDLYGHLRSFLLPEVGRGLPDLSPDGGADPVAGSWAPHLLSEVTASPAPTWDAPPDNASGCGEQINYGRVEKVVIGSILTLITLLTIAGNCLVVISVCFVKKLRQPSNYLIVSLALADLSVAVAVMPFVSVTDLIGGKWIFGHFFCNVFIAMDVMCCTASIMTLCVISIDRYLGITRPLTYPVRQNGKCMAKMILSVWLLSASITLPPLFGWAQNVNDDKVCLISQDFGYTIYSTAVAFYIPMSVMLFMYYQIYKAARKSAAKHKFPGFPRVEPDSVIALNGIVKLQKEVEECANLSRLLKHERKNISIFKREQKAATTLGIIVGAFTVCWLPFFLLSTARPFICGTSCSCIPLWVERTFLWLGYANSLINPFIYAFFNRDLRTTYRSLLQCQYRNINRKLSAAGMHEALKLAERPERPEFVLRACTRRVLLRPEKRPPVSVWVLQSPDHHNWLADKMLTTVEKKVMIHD

[8] = molecular target: 5-hydroxytryptamine receptor 6 (Homo sapiens, UniProt P50406); experiment: Inhibition of 5HT6 receptor
5-hydroxytryptamine receptor 6, sequence (P50406 whole entry): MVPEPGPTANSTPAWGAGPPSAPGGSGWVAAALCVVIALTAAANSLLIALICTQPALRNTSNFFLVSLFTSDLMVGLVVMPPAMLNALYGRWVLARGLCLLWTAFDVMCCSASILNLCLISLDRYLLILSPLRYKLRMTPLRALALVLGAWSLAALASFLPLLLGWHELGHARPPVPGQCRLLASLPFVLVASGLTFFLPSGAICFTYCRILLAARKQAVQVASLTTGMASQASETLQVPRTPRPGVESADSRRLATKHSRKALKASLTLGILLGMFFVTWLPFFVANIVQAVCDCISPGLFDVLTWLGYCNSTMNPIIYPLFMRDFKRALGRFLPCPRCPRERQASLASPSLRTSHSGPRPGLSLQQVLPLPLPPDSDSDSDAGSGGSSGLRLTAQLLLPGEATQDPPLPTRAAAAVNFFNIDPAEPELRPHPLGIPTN

[9] = molecular target: T2, D(4) dopamine receptor (Homo sapiens, UniProt P21917); experiment: Inhibition of dopamine D4 receptor
T2 sequence (P21917 whole entry): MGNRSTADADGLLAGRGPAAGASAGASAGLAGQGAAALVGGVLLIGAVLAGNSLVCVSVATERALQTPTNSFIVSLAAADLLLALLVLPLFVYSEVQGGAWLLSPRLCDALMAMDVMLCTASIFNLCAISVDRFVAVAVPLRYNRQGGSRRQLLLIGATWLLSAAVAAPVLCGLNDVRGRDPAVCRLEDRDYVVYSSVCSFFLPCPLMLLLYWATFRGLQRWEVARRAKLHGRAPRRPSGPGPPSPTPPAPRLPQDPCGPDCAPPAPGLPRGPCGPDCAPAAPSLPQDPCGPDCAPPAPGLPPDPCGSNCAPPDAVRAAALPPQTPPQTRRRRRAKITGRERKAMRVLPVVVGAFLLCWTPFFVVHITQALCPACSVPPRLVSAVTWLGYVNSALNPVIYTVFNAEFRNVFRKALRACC

[10] = test system: Mus musculus; experiment: Antidepressant activity in mouse assessed as decrease in duration of immobility at 10 mg/kg, po during final 5 mins of the 6 mins session by forced swimming test; assay type: functional; parameters: scale not given: the % may be the effect or the level left; in short: as §1
[11] = molecular target: T3, 5-hydroxytryptamine receptor 1A (Homo sapiens, UniProt P08908); experiment: Inhibition of 5HT1A receptor
T3 sequence (P08908 whole entry): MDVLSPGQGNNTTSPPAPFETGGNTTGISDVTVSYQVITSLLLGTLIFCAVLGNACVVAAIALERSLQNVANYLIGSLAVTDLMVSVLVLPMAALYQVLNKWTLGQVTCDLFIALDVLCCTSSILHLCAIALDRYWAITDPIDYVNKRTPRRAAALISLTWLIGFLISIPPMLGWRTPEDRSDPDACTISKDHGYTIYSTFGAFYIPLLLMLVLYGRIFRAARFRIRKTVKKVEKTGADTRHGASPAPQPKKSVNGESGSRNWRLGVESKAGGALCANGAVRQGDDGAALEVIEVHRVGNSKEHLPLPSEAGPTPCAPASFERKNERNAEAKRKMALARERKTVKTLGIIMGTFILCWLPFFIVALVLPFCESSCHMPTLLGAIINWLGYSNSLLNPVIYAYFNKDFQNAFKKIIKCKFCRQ

[12] = molecular target: D(2) dopamine receptor (Homo sapiens, UniProt P14416); experiment: Inhibition of dopamine D2 receptor
D(2) dopamine receptor, sequence (P14416 whole entry): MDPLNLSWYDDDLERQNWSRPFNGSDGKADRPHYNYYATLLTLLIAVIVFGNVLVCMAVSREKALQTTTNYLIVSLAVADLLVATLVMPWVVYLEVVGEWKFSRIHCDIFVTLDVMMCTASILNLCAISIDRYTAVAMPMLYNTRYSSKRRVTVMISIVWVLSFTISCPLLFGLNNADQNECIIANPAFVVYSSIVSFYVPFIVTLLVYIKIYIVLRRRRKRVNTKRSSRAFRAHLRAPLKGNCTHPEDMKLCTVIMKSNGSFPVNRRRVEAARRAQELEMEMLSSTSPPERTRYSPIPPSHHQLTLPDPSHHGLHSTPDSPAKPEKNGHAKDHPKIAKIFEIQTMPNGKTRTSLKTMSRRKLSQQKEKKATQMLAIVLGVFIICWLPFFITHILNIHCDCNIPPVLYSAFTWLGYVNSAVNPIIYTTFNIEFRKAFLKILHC

[13] = test system: Mus musculus; experiment: Antidepressant activity in mouse assessed as decrease in duration of immobility at 100 mg/kg, po during final 5 mins of the 6 mins session by forced swimming test; assay type: functional; in short: as §1
[14] = Elimination half life in rat at 5 mg/kg, po; assay type: ADME, organism-based; parameters: dose 5 mg/kg, route oral; settings: in vivo, read-out: beta t1/2 (converted)
In short: (§2)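 Rats dosed once with the HCl salt, either i.v. at 1 mg/kg (n = 2 or 3) or orally at 5 mg/kg (n = 3). Plasma and brain levels were followed to derive Cmax, Clast, Tmax, t1/2, AUC, dose-normalised AUC, oral bioavailability (F) and the brain/plasma ratio.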

[15] = Half life in rat plasma; assay type: ADME, cell-free; in short: as §2
[16] = test system: Rattus norvegicus; experiment: Oral bioavailability in rat at 5 mg/kg; assay type: ADME, organism-based; settings: in vivo; in short: as §2
[17] = Cmax in rat plasma; assay type: ADME, organism-based; in short: as §2
[18] = test system: Brain; experiment: Clast in rat brain; assay type: ADME, tissue-based; settings: in vivo; in short: as §2
[19] = test system: Rattus norvegicus; experiment: Clast in rat at 1 mg/kg, iv; assay type: ADME, organism-based; parameters: dose 1 mg/kg, route intravenous; settings: in vivo; in short: as §2
[20] = Cmax in rat brain; assay type: ADME, organism-based; in short: as §2
[21] = Half life in rat brain; assay type: ADME, tissue-based; in short: as §2
[22] = Half life in rat at 1 mg/kg, iv; assay type: ADME, organism-based; parameters: dose 1 mg/kg, route intravenous; settings: in vivo; in short: as §2
[23] = test system: Plasma; experiment: Clast in rat plasma; assay type: ADME, cell-free; in short: as §2
[24] = AUC in rat plasma; assay type: ADME, cell-free; in short: as §2
[25] = Cmax in rat at 1 mg/kg, iv; assay type: ADME, organism-based; parameters: dose 1 mg/kg, route intravenous; settings: in vivo; in short: as §2
[26] = Tmax in rat brain; assay type: ADME, tissue-based; in short: as §2
[27] = Tmax in rat plasma; assay type: ADME, cell-free; in short: as §2
[28] = test system: Rattus norvegicus; experiment: Dose normalized AUC (0 to infinity) in rat at 1 mg/kg, iv; assay type: ADME, organism-based; parameters: dose 1 mg/kg, route intravenous; settings: in vivo; in short: as §2
[29] = test system: Rattus norvegicus; experiment: Clast in rat at 5 mg/kg, po; assay type: ADME, organism-based; parameters: dose 5 mg/kg, route oral; settings: in vivo; in short: as §2
[30] = Cmax in rat at 5 mg/kg, po; assay type: ADME, organism-based; parameters: dose 5 mg/kg, route oral; settings: in vivo; in short: as §2
[31] = test system: Rattus norvegicus; experiment: AUC (0 to infinity) in rat at 1 mg/kg, iv; assay type: ADME, organism-based, Plasma; parameters: time infinity, dose 1 mg/kg, route intravenous; settings: in vivo; in short: as §2
[32] = Ratio of drug level in brain to plasma in rat; assay type: ADME, cell-free; in short: as §2
[33] = AUC in rat brain; assay type: ADME, tissue-based; in short: as §2
[34] = test system: Rattus norvegicus; experiment: Dose normalized AUCirlf in rat at 5 mg/kg, po; assay type: ADME, organism-based; parameters: dose 5 mg/kg, route oral; settings: in vivo; in short: as §2
[35] = Tmax in rat at 5 mg/kg, po; assay type: ADME, organism-based; parameters: dose 5 mg/kg, route oral; settings: in vivo; in short: as §2

Cc1c(C(=O)NCCCN2CCN(c3cccc(Cl)c3)CC2)cc(-c2ccccc2)n1CC(C)C
pIC50 [1]: 6.48
pIC50 [2]: 6.96
pIC50 [3]: 5.80

Cc1cccc(N2CCN(CCCNC(=O)c3cc(-c4ccccc4)n(N4CCCCC4)c3C)CC2)c1C
pIC50 [1]: 6.88
pIC50 [2]: 7.04
pIC50 [3]: 6.38

Cc1cccc(N2CCN(CCCNC(=O)c3cc(-c4ccccc4)n(C)c3C)CC2)c1C
Activity [4]: Active

CCCn1c(-c2ccccc2)cc(C(=O)NCCCN2CCN(c3cccc(Cl)c3Cl)CC2)c1C
Activity [5]: <50%
pIC50 [6]: 5.97
pIC50 [7]: 6.39
pIC50 [8]: 5.72
pIC50 [9]: 6.19
Activity [10]: 80%
pIC50 [11]: 7.03
pIC50 [12]: 5.43

CCn1c(-c2ccccc2)cc(C(=O)NCCCN2CCN(c3cccc(Cl)c3)CC2)c1C
Activity [13]: inactive

Cc1c(C(=O)NCCCN2CCN(c3cccc(Cl)c3)CC2)cc(-c2ccccc2)n1Cc1ccccc1
pIC50 [1]: 6.75
pIC50 [2]: 6.63
pIC50 [3]: 5.84

Cc1[nH]c(-c2ccccc2)cc1C(=O)NCCCN1CCN(c2cccc(Cl)c2Cl)CC1.Cl
half-life [14]: 2.52 h
half-life [15]: 1.97 h
F [16]: 61.03%
Cmax [17]: 190 ng/mL
Clast [18]: 60 ng/mL
Clast [19]: 4 ng/mL
Cmax [20]: 90 ng/mL
half-life [21]: 3.42 h
half-life [22]: 1.76 h
Clast [23]: 100 ng/mL
AUC [24]: 538 ng·h/mL
Cmax [25]: 690 ng/mL
Tmax [26]: 2 h
Tmax [27]: 2 h
AUC/dose [28]: 20.945 µg·min/mL
Clast [29]: 1 ng/mL
Cmax [30]: 245 ng/mL
AUC [31]: 20.945 µg·min/mL
Kp [32]: 46
AUC [33]: 247 ng·h/mL
AUC/dose [34]: 12.783 µg·min/mL
Tmax [35]: 1.17 h

Cc1c(C(=O)NCCCN2CCN(c3cccc(Cl)c3Cl)CC2)cc(-c2ccccc2)n1-c1ccc(F)cc1
pIC50 [7]: 6.28

Cc1c(C(=O)NCCN2CCN(c3cccc(Cl)c3Cl)CC2)cc(-c2ccccc2)n1C
pIC50 [1]: 6.76
pIC50 [2]: 7.24
pIC50 [3]: 6.81
